According to ChEMBL document CHEMBL1139391, “Synthesis and structure-activity relationship of benzetimide derivatives as human CXCR3 antagonists” (Bioorg Med Chem Lett, 2008):

What was measured:
[1] = biological target: T1, C-C chemokine receptor type 1 (Homo sapiens) (UniProt P32246); experiment: Displacement of [125I]MIP1alpha from human CCR1 expressed in CHO cells at 10 uM; assay type: cell-based
T1 sequence (whole entry): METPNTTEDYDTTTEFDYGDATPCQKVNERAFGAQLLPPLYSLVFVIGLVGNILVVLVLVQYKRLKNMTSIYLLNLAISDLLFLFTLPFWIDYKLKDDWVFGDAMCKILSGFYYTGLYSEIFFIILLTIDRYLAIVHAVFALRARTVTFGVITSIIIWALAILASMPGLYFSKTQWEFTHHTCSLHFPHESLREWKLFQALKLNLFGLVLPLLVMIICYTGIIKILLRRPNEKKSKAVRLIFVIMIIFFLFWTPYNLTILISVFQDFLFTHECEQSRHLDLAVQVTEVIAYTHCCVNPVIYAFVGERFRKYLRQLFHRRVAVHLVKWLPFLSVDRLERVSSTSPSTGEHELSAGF

[2] = biological target: C-C chemokine receptor type 2 (Homo sapiens) (UniProt P41597); experiment: Displacement of [125I]MCP1 from human CCR2 expressed in CHO cells at 10 uM; assay type: cell-based
Sequence of C-C chemokine receptor type 2 (Homo sapiens) (P41597 whole entry, looked up): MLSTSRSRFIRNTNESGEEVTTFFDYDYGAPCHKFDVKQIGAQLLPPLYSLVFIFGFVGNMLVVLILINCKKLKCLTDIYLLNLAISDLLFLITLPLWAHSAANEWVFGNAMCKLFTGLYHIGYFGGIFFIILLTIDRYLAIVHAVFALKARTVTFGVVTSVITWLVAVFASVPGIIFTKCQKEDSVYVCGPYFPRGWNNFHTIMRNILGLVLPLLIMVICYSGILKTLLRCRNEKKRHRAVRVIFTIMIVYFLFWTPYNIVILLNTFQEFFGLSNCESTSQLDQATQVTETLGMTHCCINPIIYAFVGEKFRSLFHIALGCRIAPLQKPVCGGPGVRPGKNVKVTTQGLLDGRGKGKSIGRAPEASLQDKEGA

[3] = biological target: T2, C-C chemokine receptor type 4 (Homo sapiens) (UniProt P51679); experiment: Displacement of [125I]TARC from human CCR4 expressed in CHO cells at 10 uM; assay type: cell-based
T2 sequence (whole entry): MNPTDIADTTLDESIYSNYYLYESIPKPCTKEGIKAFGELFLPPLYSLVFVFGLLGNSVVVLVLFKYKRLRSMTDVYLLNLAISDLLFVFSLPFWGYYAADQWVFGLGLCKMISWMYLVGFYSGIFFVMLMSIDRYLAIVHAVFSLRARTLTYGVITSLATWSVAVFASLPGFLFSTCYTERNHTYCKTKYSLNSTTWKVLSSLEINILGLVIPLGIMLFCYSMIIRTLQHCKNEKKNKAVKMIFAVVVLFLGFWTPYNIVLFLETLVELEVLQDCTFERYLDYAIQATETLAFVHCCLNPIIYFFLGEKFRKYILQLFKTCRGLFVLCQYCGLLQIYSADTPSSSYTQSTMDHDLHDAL

[4] = biological target: Interleukin-8 receptors, CXCR1/CXCR2 (Homo sapiens) (UniProt P25025+P25024); experiment: Displacement of [125I]IL8 from human CXCR1/2 expressed in CHO cells at 10 uM; assay type: cell-based
[5] = biological target: T3, CX3C chemokine receptor 1 (Homo sapiens) (UniProt P49238); experiment: Displacement of [125I]fractalkine from human […] expressed in CHO cells at 10 uM; assay type: cell-based
T3 sequence (whole entry): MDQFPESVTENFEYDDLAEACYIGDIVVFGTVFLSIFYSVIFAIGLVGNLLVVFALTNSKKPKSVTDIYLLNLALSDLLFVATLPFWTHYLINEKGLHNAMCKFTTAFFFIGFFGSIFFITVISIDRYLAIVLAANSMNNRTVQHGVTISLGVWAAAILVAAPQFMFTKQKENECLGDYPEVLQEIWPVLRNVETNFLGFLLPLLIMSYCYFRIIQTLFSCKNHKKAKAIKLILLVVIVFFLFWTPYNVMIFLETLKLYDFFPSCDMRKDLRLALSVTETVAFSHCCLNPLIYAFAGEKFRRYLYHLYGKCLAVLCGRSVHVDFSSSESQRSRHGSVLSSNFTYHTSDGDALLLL

[6] = biological target: T4, C-X-C chemokine receptor type 3 (Homo sapiens, UniProt P49682); experiment: Antagonist activity at human CXCR3 expressed in CHO cells assessed as inhibition of ITAC-stimulated [35S]GTPgammaS binding pretreated 30 mins before ITAC challenge; assay type: functional, cell-based
T4 sequence (P49682 whole entry): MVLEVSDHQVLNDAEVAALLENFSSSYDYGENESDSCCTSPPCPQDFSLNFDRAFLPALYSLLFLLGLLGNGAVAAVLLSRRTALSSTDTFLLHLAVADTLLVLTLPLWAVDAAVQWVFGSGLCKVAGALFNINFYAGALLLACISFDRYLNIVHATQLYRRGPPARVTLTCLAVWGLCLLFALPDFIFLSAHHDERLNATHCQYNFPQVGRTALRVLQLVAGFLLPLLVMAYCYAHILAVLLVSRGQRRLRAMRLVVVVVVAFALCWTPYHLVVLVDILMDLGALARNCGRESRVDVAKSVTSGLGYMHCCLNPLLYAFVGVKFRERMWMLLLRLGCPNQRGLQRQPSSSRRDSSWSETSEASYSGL

[7] = biological target: T5, Muscarinic acetylcholine receptor M1 (Homo sapiens, UniProt P11229); experiment: Binding affinity to human muscarinic M1 receptor
T5 sequence (P11229 whole entry): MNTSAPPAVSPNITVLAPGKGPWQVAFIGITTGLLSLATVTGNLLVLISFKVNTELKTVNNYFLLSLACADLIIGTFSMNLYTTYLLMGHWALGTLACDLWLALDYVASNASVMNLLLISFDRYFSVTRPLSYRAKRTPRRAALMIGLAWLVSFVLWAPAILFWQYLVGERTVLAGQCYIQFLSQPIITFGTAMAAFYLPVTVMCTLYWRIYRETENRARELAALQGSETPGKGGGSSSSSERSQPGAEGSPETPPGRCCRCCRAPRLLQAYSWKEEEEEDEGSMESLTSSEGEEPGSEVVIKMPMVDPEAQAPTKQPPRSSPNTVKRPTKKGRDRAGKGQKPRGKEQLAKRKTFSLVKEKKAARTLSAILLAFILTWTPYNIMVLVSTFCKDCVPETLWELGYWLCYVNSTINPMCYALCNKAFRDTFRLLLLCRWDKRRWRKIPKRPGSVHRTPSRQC

[8] = biological target: T6, Muscarinic acetylcholine receptor M2 (Homo sapiens, UniProt P08172); experiment: Binding affinity to human muscarinic M2 receptor
T6 sequence (P08172 whole entry): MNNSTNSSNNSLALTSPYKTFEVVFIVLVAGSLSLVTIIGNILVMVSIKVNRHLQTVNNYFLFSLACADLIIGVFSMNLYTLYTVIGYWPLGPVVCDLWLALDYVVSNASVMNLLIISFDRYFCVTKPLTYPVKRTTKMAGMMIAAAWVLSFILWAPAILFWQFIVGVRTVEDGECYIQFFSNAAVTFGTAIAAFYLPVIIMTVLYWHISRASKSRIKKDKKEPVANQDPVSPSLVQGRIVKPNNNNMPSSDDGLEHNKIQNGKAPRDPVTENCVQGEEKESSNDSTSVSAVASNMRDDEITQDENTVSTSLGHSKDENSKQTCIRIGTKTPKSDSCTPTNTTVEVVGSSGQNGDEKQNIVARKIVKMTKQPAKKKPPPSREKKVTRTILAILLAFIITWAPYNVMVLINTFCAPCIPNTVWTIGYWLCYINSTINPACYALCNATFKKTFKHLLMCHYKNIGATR

[9] = biological target: Muscarinic acetylcholine receptor M3 (Homo sapiens, UniProt P20309); experiment: Binding affinity to human muscarinic M3 receptor
Sequence of Muscarinic acetylcholine receptor M3 (P20309 whole entry): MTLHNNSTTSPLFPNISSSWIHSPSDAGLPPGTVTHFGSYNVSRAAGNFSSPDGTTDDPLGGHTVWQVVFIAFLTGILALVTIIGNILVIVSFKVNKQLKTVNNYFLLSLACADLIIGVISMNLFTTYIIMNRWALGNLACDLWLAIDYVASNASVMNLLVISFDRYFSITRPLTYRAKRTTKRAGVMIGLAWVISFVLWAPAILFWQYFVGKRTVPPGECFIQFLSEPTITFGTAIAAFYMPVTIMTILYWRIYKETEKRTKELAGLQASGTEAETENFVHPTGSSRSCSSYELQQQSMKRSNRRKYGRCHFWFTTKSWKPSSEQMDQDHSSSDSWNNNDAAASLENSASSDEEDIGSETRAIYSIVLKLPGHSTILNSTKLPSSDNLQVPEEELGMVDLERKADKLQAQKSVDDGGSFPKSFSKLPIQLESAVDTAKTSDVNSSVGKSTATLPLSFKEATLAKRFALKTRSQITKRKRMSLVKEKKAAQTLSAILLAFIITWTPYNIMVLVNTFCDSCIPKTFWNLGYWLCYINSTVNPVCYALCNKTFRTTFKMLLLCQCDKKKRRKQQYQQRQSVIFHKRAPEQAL

PBMC = experiment: Reduction of ITAC-induced migration in PHA/IL-2 activated human PBMC pretreated 10 mins before ITAC challenge after 3 hrs by fluorescent plate reader; assay type: functional, cell-based
In short: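 Cells pre-incubated with compound for 10 min at 25 °C. 80,000 cells per well placed on the filter topside, in 6-fold replicates. Lower wells held 3 nM human ITAC. After 3 h at 37 °C, non-migrated cells were removed and migrated cells quantified by fluorescence plate reader.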

[10] = biological target: T4, C-X-C chemokine receptor type 3; experiment: Displacement of [125I]ITAC from CXCR3 in PHA/IL-2 activated human PBMC pretreated 30 mins before [125I]ITAC challenge after 1 hr by liquid scintillation counter
In short: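 Pre-incubated with compound for 30 min. 80 pM [125I]-ITAC (2000 Ci/mmol) added for 60 min at 4 °C. Harvested on polyethyleneimine-presoaked GF/B filters; radioactivity counted by liquid scintillation.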

| Compound | inhibition [1] | inhibition [2] | inhibition [3] | inhibition [4] | inhibition [5] | IC50 [6] | IC50 [7] | IC50 [8] | IC50 [9] | IC50 (PBMC) | IC50 [10] |
| --- | --- | --- | --- | --- | --- | --- | --- | --- | --- | --- | --- |
| O=C1CCC(c2ccccc2)(C2CCN(Cc3ccc(Br)cc3)CC2)C(=O)N1 (stereo in doubt; (-)-1a) [listing 1 of 2 here] | < 25% | < 25% | < 25% | < 25% | < 25% |  |  |  |  |  |  |
| O=C1CCC(c2ccccc2)(C2CCN(Cc3ccc(Br)cc3)CC2)C(=O)N1 (stereo in doubt; (-)-1a) [listing 2 of 2 here] |  |  |  |  |  | 610 nM | 9600 nM | > 10000 nM | > 10000 nM | 690 nM | 330 nM |
